An excerpt weighted towards active compounds, which were near 1.9% of everything screened.
MT stabilizer – microtubule stabilizers in HeLa cells | HeLa tubulin immunostaining HCS, 24 h; share of cells brighter than vehicle mean+2SD | actives 0.83% (n = 200,000) | % tubulin-high responders, % at 10 µM;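 active = plate Z-score above 3 for both tubulin-high and condensed-nucleus cell shares, with cell loss under 80%, at 10 µM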;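 note: anti alpha tubulin signal scored within the nucleus-defined area of each cell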
ROMK mod – human ROMK K+ channel modulation, primary screen; B-score at 10 µM; Tet-inducible ROMK, thallium flux fluorescence; actives lie on both sides; P48048; actives 2% (n = 130,000);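 active = signal ratio slope over the read window, or its plate-corrected B-score, at least 3 SD from the plate mean, either direction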;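 note: B-score of the F/F0 ratio slope over 7 to 12 s after thallium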
Target sequence (P48048 whole entry, looked up): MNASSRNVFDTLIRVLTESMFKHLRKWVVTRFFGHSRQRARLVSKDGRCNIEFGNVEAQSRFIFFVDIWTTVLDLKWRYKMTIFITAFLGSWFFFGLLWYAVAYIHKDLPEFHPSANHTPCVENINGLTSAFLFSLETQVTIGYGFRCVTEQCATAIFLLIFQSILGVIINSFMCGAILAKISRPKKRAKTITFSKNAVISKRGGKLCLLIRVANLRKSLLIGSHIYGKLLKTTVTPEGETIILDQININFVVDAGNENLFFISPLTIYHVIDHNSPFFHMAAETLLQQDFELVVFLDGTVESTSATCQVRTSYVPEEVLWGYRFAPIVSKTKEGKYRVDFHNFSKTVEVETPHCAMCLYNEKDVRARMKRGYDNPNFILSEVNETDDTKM
b-catenin transl – alters nuclear translocation of beta-catenin in HeLa cells; nuclear translocation activity, % at 5 µM; AID 1665; actives 0.3% (n = 190,000); immunofluorescence imaging;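 active = nuclear translocation activity above 50% at 5 µM, with a well cell count of 50 or more; inconclusive = wells under 50 cells across six images, flagged as toxic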;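 note: per-cell ratio of nuclear to cytoplasmic median beta-catenin stain intensity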
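Signal – beta-catenin immunofluorescence imaging with DAPI · Test system – human HeLa cell line · Dosing – 5 µM primary single dose, 0.1% DMSO, 0.02–20 µM confirmation series · Measure – % activation, nuclear-to-cytoplasmic median beta-catenin signal ratio per cell · Incubation – 24 h compound exposure at 37°C, 5% CO2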
ROMK hit retest – confirmation of human ROMK potassium channel modulators | ROMK thallium flux, fluorescence ratio; stronger effect = lower value | AID 1917 | normalized thallium flux (F/F0 slope) at 10 µM | actives 54% (n = 3,000) | shares compounds with ROMK mod;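 active = Flux at 10 µM at least 3 SD below or above vehicle control mean in one or both replicates; inconclusive = no clear call, values can overlap the other calls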
Numbers stand for hits; 0 = inactive; ? = inconclusive; - = no result shown.

SMILES	MT stabilizer	ROMK mod	b-catenin transl	ROMK hit retest
O=C(Cc1ccccc1Cl)Nc1cccnc1	0	0	0	-
O=C(Cn1c(=O)n(CCc2c[nH]c3ccccc23)c(=O)c2cccnc21)Nc1ccccc1F	0	2.82	0	0
O=C(COc1ccc(F)cc1)N(c1ccccn1)C1CCCCC1	0	0	0	-
CC1=CC(C)(C)N(C(=O)CNC2CCCCC2)c2cc(C)ccc21	0	-7.1	0	0.051
Cc1nc(Cl)c2c(n1)NC(=O)CO2	-	0	0	-
CC1CCN(C(=O)/C(=C/c2ccccc2Cl)c2ccccc2)CC1	0	-	0	-
Cc1nonc1C(=O)N/N=C/c1cccc(O)c1	0	-	0	-
Cc1ccc(NC(=O)/C(C#N)=C(\N)C(Cl)(Cl)Cl)nc1	0	-5.5	0	0.035
CCOc1ccccc1C1C(C(=O)OC)=C(N)OC2=C1C(=O)CCC2 (configuration not stated)	0	-	0	0
COC(=O)CN1C(c2ccc(OC)cc2)=Nc2ccc(Cl)cc2C1c1ccccc1 (configuration not stated)	0	-	0	-
COC(=O)N/N=C/c1ccc(OS(=O)(=O)c2ccc(C)cc2)c(OC)c1	0	0	0	-
C=CCON1C(=O)C(=O)N(OCC=C)[C@H]2CCCC[C@H]21	-	-	0	-
COc1cccc(C(=O)C2CCCN(C(=O)c3cccc(C#CC(C)(C)O)c3)C2)c1 (configuration not stated)	0	1.7	0	0
C=CCNC(=O)/C(C#N)=C/c1ccc(SC)cc1	0	-4.51	0	0.0528
O=C(/C=C/c1ccc([N+](=O)[O-])cc1)N(c1ccccn1)C1CCCCC1	0	5.7	0	0
CN(C(=O)Cn1cc(C(F)(F)F)ccc1=O)c1c(N)n(Cc2ccccc2)c(=O)[nH]c1=O	-	-	0	-
N=c1n(CCN2CCCCC2)c2ccccc2n1CC(O)c1cccc(Br)c1 (configuration not stated)	0	-	0	-
O=C(NCC1CCCN(Cc2cccc(OCCO)c2)C1)c1ccc(F)cc1 (configuration not stated)	0	0	0	-
CC1CCCCC1NC(=O)/C(C#N)=C/c1ccc(F)c(F)c1 (configuration not stated)	0	-3.02	-	0.0496
CCCCOc1ccc(CSCCN)cc1Cl	-	-3.2	0	?
O=C(NCc1cccnc1)/C(=C/c1ccc(-c2cccc(Cl)c2)o1)S(=O)(=O)c1ccccc1	25.6	-5.31	54.8	0.0512
CCOC(=O)c1oc2ccc(S(=O)(=O)n3nc(-c4ccccc4)cc3N)cc2c1C	0	-	0	-
CCC(=O)N(C)CCc1cc2c(c(OC)c1/C=N/NS(=O)(=O)c1ccc(C)cc1)OCO2	-	-	0	-
CSCCC(NS(=O)(=O)c1ccc(Cl)cc1)C(=O)OCC(=O)N1CCOCC1 (configuration not stated)	0	6.3	-	0
CC(C)C[C@@H](CSc1ccc(Br)cc1)N1CCN(C)CCC1=O	-	-	0	0
SMILES	MT stabilizer	ROMK mod	b-catenin transl	ROMK hit retest
Cc1c(-n2cc(C(=O)c3cc(F)ccc3O)cc(C#N)c2=O)c(=O)n(-c2ccccc2)n1C	0	0	-	-
CC1(C)NC(=O)N(CC(O)COc2ccc(-c3ccc(C#N)cc3)cc2)C1=O (configuration not stated)	0	19	0	0
Cc1ccc(NC(=O)C2CC(=O)Nc3nncn32)cc1 (configuration not stated)	0	0	0	-
O=C(NNC(=O)c1cccc(-n2cnnn2)c1)c1ccccc1	0	0	0	-
Cc1cc(C)c(S(=O)(=O)N2CCCCC2)c(C)c1N(C)S(=O)(=O)c1ccccc1	0	0	0	-
COc1ccc(C(C[N+](=O)[O-])c2c(-c3ccccc3)cc3ccccn23)cc1 (configuration not stated)	29	-3.7	0	0
CC(=O)N1N=C(C)CC1c1ccc(O)cc1 (configuration not stated)	0	0	0	-
CCOC(=O)C1=C(N)OC2=C(C(=O)CCC2)C1c1ccco1 (configuration not stated)	0	0	0	-
Cn1c(=O)c2c(ncn2CC(=O)N/N=C/c2c[nH]c3ccccc23)n(C)c1=O	-	-	0	-
Cc1ccc(NC(=O)N2CCCC(C(=O)O)C2)cc1 (configuration not stated)	-	-	0	-
O=C(/C=C/c1ccc(Br)cc1)c1ccco1	0	-5.44	0	?
Cc1cccc[n+]1CC(=O)/C=C1\N(C)c2ccccc2C1(C)C	0	-	0	-
COc1cc(C)c(S(=O)(=O)n2ccc(C)n2)cc1C	0	0	-	-
CSc1ccc(/C=C(\C#N)C(=O)NC2CCCCC2)cc1	0	-2.54	0	0.0536
CCCCNC(=S)Nc1ccc(OC)nc1	0	0	0	-
O=C(/C=C/c1ccc(Br)cc1)c1ccc(NC(=O)c2ccco2)cc1	0	-	0	-
CCOC(=O)Cc1csc(NC(=O)c2ccc(C)cc2)n1	0	0	0	-
CSc1ccc(NC(=O)c2cccnc2)cc1C#N	0	0	0	-
CCN1C=C(Cc2ccc(OC)cc2)C2=C(C1)C(c1ccc(OC)cc1)C(C#N)=C(N)O2 (configuration not stated)	0	-	0	?
CC[C@H](C)[C@@H](C(=O)N1CCNCC1)n1cc([C@@H](N)CO)nn1	0	-	0	-
O=C(Nc1ccccc1)Nc1ccc(F)c([N+](=O)[O-])c1	0	-	0	?
C/C(=N\NC(=O)CSc1nc(C)cc(C)n1)c1cccc([N+](=O)[O-])c1	0	-	0	-
CCOC(=O)c1[nH]c(C)c(C(=O)Nc2ccc(F)cc2)c1C	0	-	-	-
OC(CN1CCN(c2ccccc2)CC1)Cn1c2ccccc2c2ccccc21 (configuration not stated)	0	0	-	-
N#CC(C#N)=C1C=CC=CN1/C(=C\c1ccccc1Cl)C(=O)c1ccccc1	0	-5.6	0	0.041
SMILES	MT stabilizer	ROMK mod	b-catenin transl	ROMK hit retest
CC(/C=C/C=C/c1ccccc1)=N/NC(=O)CNc1ccccc1C	0	0	0	-
CC(=O)Oc1ccc2c(c1)O/C(=C\c1ccncc1)C2=O	-	-	0	-
O=C(c1cccc(C(=O)N(c2ccccn2)C2CCCCC2)c1)N(c1ccccn1)C1CCCCC1	0	0	0	-
CCOC(=O)Nc1sc(C)nc1-c1ccccc1	0	-	0	-
COc1ccc(S(=O)(=O)N(C)C)cc1NC(=O)COC(=O)c1nc2nccc(C)n2n1	-	-	0	0
Cc1ccccc1NC(=O)OCc1cn(-c2ccc(Cl)cc2)nn1	0	-	0	-
Cc1ccc(C(=O)NCC(=O)NCC(=O)OCC(=O)c2ccc(Br)cc2)cc1	0	0	0	-
CCCCNC(=O)CSc1nc(COc2ccccc2)nc2ccccc12	0	0	0	-
CCCN1CCN(CCCNC(=O)c2cc3c(=O)[nH]c4ccccc4c3s2)CC1	0	-3.8	0	0.059
Cc1nnsc1C(=O)NNC(=O)c1cccc2ccccc12	-	0	0	-
O=C(COc1ccccc1CNCc1ccccc1)Nc1ccccc1	0	-2.4	0	0.056
O=C(N/N=C/C(Br)=C\c1ccccc1)c1cccs1	-	-	0	-
COc1ccc(-n2c(SCC(=O)N3CCc4ccccc43)nnc2-c2c[nH]c3ccccc23)cc1	0	0	0	-
COc1cc(NC(=O)c2cccc3c2C(=O)N(Cc2cccnc2)C3)cc(OC)c1OC	0	-	0	-
N#C/C(=C\C1=C(N2CCOCC2)C(=C\c2ccc(Cl)cc2)/CC1)C(=O)Nc1ccccc1F	0	0	0	-
CN(C)/C=C(/C(=O)c1ccc(Cl)cc1Cl)S(=O)(=O)c1ccc(Cl)cc1	0	-	0	-
Cc1ccc2c(c1C)NC(=O)C21N2CCCC2C(C(=O)c2ccc3ccccc3c2)C12C(=O)Nc1ccccc12 (configuration not stated)	-	-	0	-
CN(C)CCNC(=O)c1ccc(Sc2ccc(Br)cc2)c([N+](=O)[O-])c1	-	-2.8	0	0.063

Compound activity (PubChem BioAssay)
